This is one part of a sample in which hits are shown more often than they occur.
PTEN del growth – growth suppression of PTEN-null HCT116, primary screen, cell-based, CellTiter-Glo | HCT116 PTEN-null viability, 60 h; hits give low values | viability, % at 10 µM | hit rate 1.2% among 140,000 | AID 827, 2007;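 active = viability at or below a set limit, 4 SD under the median of all tested compounds, cut at about 3.7% in these data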;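 also: PTEN knockout HCT116 line with beta catenin targeted HCT116 as companion control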
HUVEC inhibit – inhibitors of HUVEC proliferation, primary screen, cell-based, 384-well. CellTiter-Glo luminescence, 72 h; hits give low values. viability, % at 10 µM (by protocol). hit rate 1.1% among 86,000. AID 648, 2007;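 active = viability at or below 30%; inactive = viability above 30%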
Lung fibro prol – antiproliferative effect on LL 47 fibroblasts – human, LL 47 cells, CellTiter-Glo luminescence, primary screen | LL 47 human lung fibroblast viability, ATP luminescence; hits give low values | viability, % at 10 µM | hit rate 1.1% among 85,000 | AID 719, 2007;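 active = viability at or below 50% in the single dose screen; inactive = viability above 50%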;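 also: compound exposure lasted 72 h before the ATP readout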
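test system = LL 47 human lung fibroblasts | amount = 1,150 fibroblasts seeded per well | medium = 15% FBS in IMEM | times = overnight cell rest, 72 h compound treatment at 37 °C | measured by = CellTiter-Glo luminescence measuring cellular ATP | read-out = viability percentage against median untreated-cell control | benchmarks = cell-only wells, no compound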
HCT116 bCat-KO – primary screen for growth suppressors in beta-catenin knockout HCT116 cells (colon tumor, human) | HCT116 beta-catenin knockout viability, CellTiter-Glo, 60 h; hits give low values | viability, % at 10 µM | hit rate 1.5% among 140,000;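 active = viability at or under a set limit, the compound median less 4 SD, cut at about 6% in these data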
H69AR inhibit – proliferation blockers of H69AR lung cancer cells, primary screen, cell-based, human, 86K library; AID 598, 2007; hit rate 6% among 85,000; viability, % at 10 µM; H69AR lung tumor viability, ATP luminescence, 72 h; hits give low values;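 active = viability at or below 40%; inactive = viability above 40%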;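 also: multidrug resistant small cell line overexpressing MRP-1 efflux transporter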
Large screens that a line does not name were inactive.

O=C(Cn1cnc2sc(-c3ccccc3)cc2c1=O)NCc1ccco1	H69AR inhibit 26
CC(C)Oc1ccc(C(=O)Nc2ccc(Cl)c(S(=O)(=O)Nc3ccc(Cl)cc3)c2)cc1	PTEN del growth 3.1, HCT116 bCat-KO 3.1 (no result: HUVEC inhibit, Lung fibro prol, H69AR inhibit)
CCOC(=O)c1cc(-c2ccccc2)sc1NC(=O)C(C)OC(=O)c1cccnc1Cl (configuration not stated)	none (no result: HUVEC inhibit, Lung fibro prol, H69AR inhibit)
Cn1c(=O)c2c(ncn2CC(COCc2ccc(Cl)cc2)OCc2ccc(Cl)cc2)n(C)c1=O (configuration not stated)	H69AR inhibit 35.3
Cn1ccc(C(=O)Nc2ccc(Br)cc2Br)n1	none (no result: HUVEC inhibit, Lung fibro prol, H69AR inhibit)
CCCCNc1ncnc2c1cnn2-c1ccc(Cl)cc1	H69AR inhibit 18.6
Cc1ccc(C(=O)O/N=C(\N)c2ccc(Br)cc2)cc1C	H69AR inhibit 28
CCCS(=O)(=O)c1c(S(=O)(=O)CCC)c2c3ccccc3ccn2c1C(=O)OC	H69AR inhibit 27
Cc1cc(C=O)c(C)n1-c1ccc(Oc2ccc([N+](=O)[O-])cn2)cc1	none (no result: HUVEC inhibit, Lung fibro prol, H69AR inhibit)
c1ccc(-n2ncc3c(NCc4ccco4)ncnc32)cc1	H69AR inhibit 28.4
COc1ccc(/C=C/C(=O)Nc2nonc2NC(C)=O)cc1	none (no result: HUVEC inhibit, Lung fibro prol, H69AR inhibit)
COc1ccc(OC)c(C2C=C(c3ccc(C)c(C)c3)Nc3nnnn32)c1 (configuration not stated)	H69AR inhibit 14.5
Cc1c(C(=O)NCc2ccccc2)oc2ccc(S(=O)(=O)N3CCC4(CC3)OCCO4)cc12	none
CCc1ccc(C2C(C#N)=C(N)C(C#N)(C#N)C3=CCC(C(C)(C)C)CC32)cc1 (configuration not stated)	HUVEC inhibit 2.3
O=C(Nc1ccccc1OC(=O)c1ccc(Cl)cc1)c1ccc(Cl)cc1	none (no result: HUVEC inhibit, Lung fibro prol, H69AR inhibit)
Cc1nc2ccccn2c1C(=O)NNS(=O)(=O)c1ccc(C(C)(C)C)cc1	none (no result: HUVEC inhibit, Lung fibro prol, H69AR inhibit)
CCC(=O)Nc1nnc(SCC(=O)N2c3ccccc3CC2C)s1 (configuration not stated)	Lung fibro prol 37
CCOc1ccccc1NC(=O)c1cccc(S(=O)(=O)N(Cc2ccccc2)c2ccccc2OC)c1	none (no result: HUVEC inhibit, Lung fibro prol, H69AR inhibit)
N/C(Cc1ccc([N+](=O)[O-])cc1)=N\OC(=O)c1ccc2ccccc2c1	HUVEC inhibit 24
CCN(CC)C(=O)C(Sc1ccccc1)c1ccccc1 (configuration not stated)	none
Cc1sc2nc(CSc3nc4ccccc4c(=O)n3CCCN3CCOCC3)[nH]c(=O)c2c1C	H69AR inhibit 9.8
Cc1cc(CN2CCN(CCC#N)CC2)c(O)c(C2(C)CCCCC2)c1	H69AR inhibit 38
O=C(Cn1cnc2sc(-c3ccccc3)cc2c1=O)NCc1ccccc1	PTEN del growth 2.2, HCT116 bCat-KO 2.1, H69AR inhibit 22
COCCCn1[nH]c2c3c(ccc2c1=O)C(=O)c1ccccc1C3=O	HUVEC inhibit 6.8
COc1cc(Cl)cc2c1Sc1ccccc1/C2=C/CCN(C)C	HUVEC inhibit 4.1, HCT116 bCat-KO 2.2, H69AR inhibit 2.7
COc1ccccc1-c1cc(C(=O)Nc2cc(C)n(Cc3ccc(Cl)cc3)n2)no1	H69AR inhibit 5.4
O=C1CN(C(=O)COc2cccc(F)c2)c2ccccc2N1	none (no result: HUVEC inhibit, Lung fibro prol, H69AR inhibit)
CSc1cc(-c2ccc(Cl)cc2)c(C(=O)N2CCCC2)s1	none (no result: HUVEC inhibit, Lung fibro prol, H69AR inhibit)
Cc1ccc(-c2nnc3n2N=C(c2ccc(Br)cc2)CS3)cc1	H69AR inhibit 6.1
Brc1ccc(C2=CC(c3cccs3)n3ncnc3N2)cc1 (configuration not stated)	none
COc1cccc(C(=O)N/N=C(/c2ccccc2)c2ccccn2)c1	PTEN del growth 1.9, HCT116 bCat-KO 5.0 (no result: HUVEC inhibit, Lung fibro prol, H69AR inhibit)
O=C1C(Cl)=C(Nc2ccccc2O)C(=O)N1c1ccccc1	H69AR inhibit 39
COc1ccc(OCc2nc(N)nc(Nc3ccccc3)n2)cc1	none
O=C(O)CCC(=O)NNc1ccccc1[N+](=O)[O-]	none (no result: HUVEC inhibit, Lung fibro prol, H69AR inhibit)
CN(C)c1ccc(NC(=O)CC(NCc2ccccn2)C(=O)O)cc1 (configuration not stated)	none (no result: HUVEC inhibit, Lung fibro prol, H69AR inhibit)
COc1ccccc1N1CCN(CC(=O)Nc2cc(F)ccc2C)CC1	none
COc1ccc(C2=CC(c3ccc(C)cc3)n3nnnc3N2)cc1 (configuration not stated)	none
Cn1c(N)c(C(=O)COC(=O)CNS(=O)(=O)c2ccc(Cl)c(Cl)c2)c(=O)n(C)c1=O	none (no result: HUVEC inhibit, Lung fibro prol, H69AR inhibit)
CCOC(=O)c1cc([N+](=O)[O-])c([N+](=O)[O-])cc1NC(C)=O	none (no result: HUVEC inhibit, Lung fibro prol, H69AR inhibit)
N#C/C(=C/c1ccc(-c2ccc(S(N)(=O)=O)cc2)o1)c1nc2ccccc2s1	PTEN del growth 1.8, HCT116 bCat-KO 1.5 (no result: HUVEC inhibit, Lung fibro prol, H69AR inhibit)
Cc1ccc(N/C(C(Cl)=C(Cl)Cl)=C(/Cl)[N+](=O)[O-])c(C)c1	none (no result: HUVEC inhibit, Lung fibro prol, H69AR inhibit)
COC(=O)Sc1nc(N2CCOCC2)c2c(c1C#N)CC(C)(C)OC2	none
COc1cc2c(cc1OC)CN(C(C)C(=O)Nc1ccc(NC(C)=O)cc1)CC2 (configuration not stated)	none (no result: HUVEC inhibit, Lung fibro prol, H69AR inhibit)
Cc1ccc(C)c(NC(=O)C(Sc2ncnc3ccccc23)c2ccccc2)c1 (configuration not stated)	PTEN del growth 1.2 (no result: HUVEC inhibit, Lung fibro prol, H69AR inhibit)
CCOC(=O)N1CCN(c2c(F)cc3[nH]c(=S)[nH]c3c2Br)CC1	H69AR inhibit 8.9
CC(C)=N/N=C1/NC(=O)C(CC(=O)Nc2cc(Cl)ccc2C)S1 (configuration not stated)	none (no result: HUVEC inhibit, Lung fibro prol, H69AR inhibit)
CCc1nc(N)c(C#N)c(-c2ccccc2OC)c1C	none
Cc1ccc(C(=O)NCCSc2c(C)[nH]c3ccccc23)cc1[N+](=O)[O-]	none (no result: HUVEC inhibit, Lung fibro prol, H69AR inhibit)
CCOC(=O)c1c(C)[nH]c(C)c1C(=O)CSc1ncccn1	none (no result: HUVEC inhibit, Lung fibro prol, H69AR inhibit)
COc1ccc(NC(=O)C(c2ccccc2)N(C)C(=O)c2ccc(=O)[nH]c2)cc1 (configuration not stated)	none (no result: HUVEC inhibit, Lung fibro prol, H69AR inhibit)
CCCc1cc2c(=O)c(-c3ccc4c(c3)OCCO4)coc2cc1OC(=O)c1ccco1	H69AR inhibit 39.9
Oc1ccccc1-c1cc(-c2ccc3c(c2)OCCO3)n[nH]1	H69AR inhibit 16.6
Cc1ccc(CN2CCN(/N=C/c3cc(Br)cc(Br)c3O)CC2)c(C)c1	none (no result: HUVEC inhibit, Lung fibro prol, H69AR inhibit)
CCOC(=O)C1=C(C)Nc2nc3ccccc3n2C1c1ccccc1 (configuration not stated)	H69AR inhibit 11
Cc1cc(C(=O)c2ccccc2)c(NC(=O)CN2CCOCC2)s1	none (no result: HUVEC inhibit, Lung fibro prol, H69AR inhibit)
CN(C)C(=O)CSc1cccc2cccnc12	Lung fibro prol 40, HCT116 bCat-KO 4.3, H69AR inhibit 0.6
O=C(CS(=O)c1ccc(C(F)(F)F)cc1[N+](=O)[O-])Oc1ccccc1 (configuration not stated)	HUVEC inhibit 24.5, Lung fibro prol 44.4, H69AR inhibit 3.1
CC(C)NC(=O)C1(c2ccccc2)CC1(Cl)Cl (configuration not stated)	none (no result: HUVEC inhibit, Lung fibro prol, H69AR inhibit)
COc1ccc(/C=C2/CCc3ccccc3C2=O)cc1OC	none (no result: HUVEC inhibit, Lung fibro prol, H69AR inhibit)
CN(C)c1ncnc2c1ncn2C1OC(CO)C(O)C1O (configuration not stated)	HUVEC inhibit 15, Lung fibro prol 41, HCT116 bCat-KO 5.2, H69AR inhibit 6.8
Cc1ccccc1NC(=O)c1ccc(-n2cncn2)nc1	none (no result: HUVEC inhibit, Lung fibro prol, H69AR inhibit)
COc1cc(/C=N/n2nnnc2Nc2ccccc2)cc(OC)c1OC	none (no result: HUVEC inhibit, Lung fibro prol, H69AR inhibit)
COC(=O)c1c(NC(=O)CN2CCN(c3ccccc3OC)CC2)c2cc(C)ccc2n1C	H69AR inhibit 29
CCOC(=O)c1c(NC(C)=O)sc2c(OC)cccc12	none
Cc1cccc(N2CCN(CC(=O)NCC3CCCCC3)CC2)c1C	none

Screening data as filed in PubChem BioAssay.
